Measured values: ChEMBL document CHEMBL1132380, “Drug delivery systems employing 1,4- or 1,6-elimination: poly(ethylene glycol) prodrugs of amine-containing compounds” (J Med Chem, 1999)

Tests used:
Mus musculus [1] = assay: Toxicity at a dose of 830 mg/kg against M109 tumors conducted in female BALB/c mice; assay type: functional
[2] = Half-life in rat plasma; assay type: ADME
Summary of the method: (§1)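 Release of free drug and hydrolysis of PEG conjugate followed in PBS (pH 7.4) or fresh rat plasma at 37 °C. Half-life derived from these rates. Run in duplicate; SD ±10%.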

[3] = Half-life in buffer at pH 7.4; assay type: ADME; summary of the method: as §1
Mus musculus [4] = assay: Effect of 3 mg/kg/dose of compound given iv q4d x 3 against sc human ovarian tumor (SK-OV3) in mice expressed as Mean tumor volume by day 30; assay type: functional
Summary of the method: (§2)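 Female nu/nu mice (18–24 g) given 1×10^6 SKOV3 cells sc in the left flank in 0.1 mL medium. SKOV3 grown in McCoy's 5a with 15% FBS. Dosing starts at about 70 mm³ mean tumor volume (day 1), with 3 mg/kg/dose DNR content iv on days 1, 5 and 9. n = 5/group against untreated controls. Mean volumes compared at day 30; median volumes compared when control median reached about 1000 mm³.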

Mus musculus [5] = assay: Effect of 3 mg/kg/dose of compound given iv q4d x 3 against sc human ovarian tumor (SK-OV3) in mice expressed as % tumor volume change from initial by day 30; assay type: functional; summary of the method: as §2
Mus musculus [6] = assay: Effect of 3 mg/kg/dose of compound given iv q4d x 3 against sc human ovarian tumor (SK-OV3) in mice expressed as treated/ control ( 1000 mm**3) median tumor volume on day 30; assay type: functional; summary of the method: as §2
Mus musculus [7] = assay: Effect of 3 mg/kg/dose of compound given iv q4d x 3 against sc human ovarian tumor (SK-OV3) in mice expressed as treated/ control mean tumor volume on day 30; assay type: functional; summary of the method: as §2
Mus musculus [8] = assay: T/C of median tumor volumes when 3 mg/kg/dose of compound was given to BALB/c mice bearing sc M109 on days 1 and 4 (ip) after inoculation (control ~2000 mm**3); assay type: functional; details: route intraperitoneal
Summary of the method: (§3)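 Female balb/c mice (20–25 g) given about 5×10^5 M109 cells sc in the left flank on day 0. M109 grown in EMEM with 10% FBS. Dosing is 3 mg/kg/dose of active DNR, ip on days 1 and 4 or iv on days 3 and 6. Groups of 6 include untreated controls. Median tumor volumes compared when control median reached about 2000 mm³.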

Mus musculus [9] = assay: T/C of median tumor volumes when 3 mg/kg/dose of compound was given to BALB/c mice bearing sc M109 on days 3 and 6 (iv) after inoculation (control ~2000 mm**3); assay type: functional; summary of the method: as §3
P388 = assay: Compound was evaluated for cytotoxicity against P388 leukemia cell line.; assay type: functional, cell-based; details: Mus musculus

Row | SMILES | half-life [2] | half-life [3] | Toxicity (deaths) (Mus musculus [1]) | Mean tumor volume (Mus musculus [4]) | Tumor growth (Mus musculus [5]) | T/C (Mus musculus [6]) | T/C (Mus musculus [7]) | T/C (Mus musculus [8]) | T/C (Mus musculus [9]) | IC50 (P388)
1 | Cc1cc(COC(=O)NC(C)C)cc(C)c1NC(=O)OCCOCCOCCO |  |  | 0% |  |  |  |  |  |  | 
2 | COc1cccc2c1C(=O)c1c(O)c3c(c(O)c1C2=O)C[C@@](O)(C(=O)CNC(=O)OCc1ccc(OC(=O)C(C)(C)NC(=O)CCOCCOCCO)cc1)C[C@@H]3OC1CC(N)C(O)C(C)O1 (stereo not given in full) | 1.3 h | > 48 h |  |  |  |  |  | 87.6% |  | 0.018 µM
3 | COc1cc(COC(=O)NC(CC(C)C)C(=O)OC(C)(C)C)cc(OC)c1OC(=O)CCOCCOCCO (stereo not given) |  |  | 0% |  |  |  |  |  |  | 
4 | Cc1cc(COC(=O)NC(C)C)cc(C)c1OC(=O)CCOCCOCCO |  |  | 0% |  |  |  |  |  |  | 
5 | COc1cccc2c1C(=O)c1c(O)c3c(c(O)c1C2=O)C[C@@](O)(C(C)=O)C[C@@H]3O[C@H]1C[C@H](N)[C@H](O)[C@H](C)O1 [DAUNORUBICIN] |  |  |  | 1154 | 1226% | 54% | 92% | 44.8% | 117% | 0.003 µM
6 | COc1cccc2c1C(=O)c1c(O)c3c(c(O)c1C2=O)C[C@@](O)(C(=O)CNC(=O)OCc1ccccc1OC(=O)NCCOCCOCCO)C[C@@H]3OC1CC(N)C(O)C(C)O1 (stereo not given in full) | 3 h | > 48 h |  |  |  |  |  | 91.3% | 68.7% | 0.035 µM
7 | COc1cc(COC(=O)NCC(=O)[C@]2(O)Cc3c(O)c4c(c(O)c3[C@@H](OC3CC(N)C(O)C(C)O3)C2)C(=O)c2c(OC)cccc2C4=O)cc(OC)c1OC(=O)CCOCCOCCO (stereo not given in full) | 1 h | > 48 h |  |  |  |  |  | 68.6% | 48.2% | 0.027 µM
8 | COc1cccc2c1C(=O)c1c(O)c3c(c(O)c1C2=O)C[C@@](O)(C(=O)CNC(=O)OCc1ccc(OC(=O)NCCOCCOCCO)cc1)C[C@@H]3OC1CC(N)C(O)C(C)O1 (stereo not given in full) | 4 h | > 48 h |  | 154 | 86% | 11% | 12% | 84.1% | 64.6% | 0.015 µM
9 | COc1cccc2c1C(=O)c1c(O)c3c(c(O)c1C2=O)C[C@@](O)(C(=O)CNC(=O)OCc1cc(C)c(OC(=O)OCCOCCOCCO)c(C)c1)C[C@@H]3OC1CC(N)C(O)C(C)O1 (stereo not given in full) | 2.9 h | > 48 h |  |  |  |  |  | 90.3% | 74.4% | 0.179 µM

Further lines, with some results ahead:

Row | half-life [2] | half-life [3] | SMILES | Toxicity (deaths) (Mus musculus [1]) | Mean tumor volume (Mus musculus [4]) | Tumor growth (Mus musculus [5]) | T/C (Mus musculus [6]) | T/C (Mus musculus [7]) | T/C (Mus musculus [8]) | T/C (Mus musculus [9]) | IC50 (P388)
10 | > 24 h | > 48 h | COc1cccc2c1C(=O)c1c(O)c3c(c(O)c1C2=O)C[C@@](O)(C(=O)CNC(=O)OCc1ccc(NC(=O)OCCOCCOCCO)cc1)C[C@@H]3OC1CC(N)C(O)C(C)O1 (stereo not given in full) |  | 272 | 400% | 41% | 21% | 75.3% | 129% | 0.415 µM
11 | > 24 h | > 48 h | COc1cccc2c1C(=O)c1c(O)c3c(c(O)c1C2=O)C[C@@](O)(C(=O)CNC(=O)OCc1ccc(NC(=O)CCOCCOCCO)cc1)C[C@@H]3OC1CC(N)C(O)C(C)O1 (stereo not given in full) |  |  |  |  |  | 122.7% |  | 0.457 µM
12 | 0.4 h | > 24 h | COc1cccc2c1C(=O)c1c(O)c3c(c(O)c1C2=O)C[C@@](O)(C(=O)CNC(=O)OCc1ccc(OC(=O)CCOCCOCCO)cc1)C[C@@H]3OC1CC(N)C(O)C(C)O1 (stereo not given in full) |  |  |  |  |  | 92.8% |  | 0.008 µM
13 | 1.9 h | > 48 h | COc1cccc2c1C(=O)c1c(O)c3c(c(O)c1C2=O)C[C@@](O)(C(=O)CNC(=O)OCc1cc(C)c(OC(=O)CCOCCOCCO)c(C)c1)C[C@@H]3OC1CC(N)C(O)C(C)O1 (stereo not given in full) |  |  |  |  |  | 90.3% | 67.9% | 0.055 µM
14 | > 24 h | > 48 h | COc1cccc2c1C(=O)c1c(O)c3c(c(O)c1C2=O)C[C@@](O)(C(=O)CNC(=O)OCc1ccccc1NC(=O)OCCOCCOCCO)C[C@@H]3OC1CC(N)C(O)C(C)O1 (stereo not given in full) |  |  |  |  |  | 112.2% | 117% | 0.13 µM
